According to ChEMBL document CHEMBL4382237, “Design, Synthesis, and Biological Evaluation of 2-Nitroimidazopyrazin-one/-es with Antitubercular and Antiparasitic Activity” (J Med Chem, 2018):
In brackets after ≈: the same amount, converted by molar mass.

Assays:
[1] = test system: Mycobacterium tuberculosis; assay: Antibacterial activity against non-replicating Mycobacterium tuberculosis H37Rv after 5 days under hypoxic condition by resazurin dye-based fluorescence assay; type: functional; details: 120 h
Outline: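 Same H37Rv inoculum (OD600 0.001, ~2 x 10^4 CFU/mL) in 7H9S with serially diluted compound. Plates held 5 days at 0.1% oxygen, then resazurin plus Tween-80 added.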

[2] = test system: Clostridioides difficile; assay: Antibacterial activity against Clostridium difficile 630 ATCC BAA-1382 by broth microdilution assay; type: functional
Outline: (§1)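 Broth microdilution run essentially per an earlier report. MIC taken as the lowest concentration with no visible growth. Replicates typically agreed within one 2-fold dilution. The median MIC is reported, with a range where the median fell between two tested concentrations.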

[3] = test system: Giardia intestinalis; assay: Antiparasitic activity against Giardia lamblia WB trophozoites after 24 to 48 hrs by CellTiter-Glo luminescent cell viability assay; details: Giardia duodenalis
[4] = test system: Entamoeba histolytica; assay: Antiparasitic activity against Entamoeba histolytica HM-1:IMSS trophozoites after 24 to 48 hrs by CellTiter-Glo luminescent cell viability assay; type: functional, organism-based
Outline: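 Axenic trophozoites were kept in TYI-S-33 with penicillin (100 U/mL) and streptomycin (100 µg/mL) and harvested in log phase. 5000 parasites per well were exposed to a final 8-point two-fold series of 0.39–50 µM, from 10 mM DMSO stocks. Plates were incubated 24–48 h at 37 °C under anaerobic conditions. ATP luminescence viability was read in triplicate. Percent inhibition is given at the highest concentration tested.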

[5] = test system: Klebsiella pneumoniae; assay: Antibacterial activity against Klebsiella pneumoniae 700603 by broth microdilution assay; type: functional; outline: as §1
[6] = test system: Acinetobacter baumannii; assay: Antibacterial activity against Acinetobacter baumannii ATCC 19606 by broth microdilution assay; type: functional; details: ATCC 19606 = CIP 70.34 = JCM 6841; outline: as §1
[7] = test system: Pseudomonas aeruginosa; assay: Antibacterial activity against Pseudomonas aeruginosa ATCC 27853 by broth microdilution assay; type: functional; outline: as §1
[8] = test system: Escherichia coli; assay: Antibacterial activity against Escherichia coli ATCC 25922 by broth microdilution assay; type: functional; outline: as §1
[9] = test system: Staphylococcus aureus; assay: Antibacterial activity against methicillin-resistant Staphylococcus aureus ATCC […] by broth microdilution assay; type: functional
[10] = test system: Cryptococcus neoformans; assay: Antifungal activity against Cryptococcus neoformans H99 ATCC […] broth microdilution assay; type: functional; details: var. grubii H99 ATCC 208821; outline: as §1
[11] = test system: Candida albicans; assay: Antifungal activity against Candida albicans ATCC 90028 by broth microdilution assay; type: functional; outline: as §1
[12] = test system: Mycobacterium tuberculosis; assay: Antibacterial activity against Mycobacterium tuberculosis H37Rv after 5 days under normoxic condition by resazurin dye-based fluorescence assay; type: functional, organism-based
Outline: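 H37Rv grown in 7H9/ADC/glycerol/Tyloxapol to mid-exponential phase, diluted to OD600 0.001 (~2 x 10^4 CFU/mL) in 7H9S with serially diluted compound. Incubated 5 days at 37 °C, then resazurin and Tween-80 added. Fluorescence (ex 530/em 590 nm) read after 24 h, normalised to no-drug and no-bacteria wells.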

[13] = test system: Trypanosoma brucei brucei; assay: Antiparasitic activity against bloodstream form of Trypanosoma brucei brucei strain 427 after 48 hrs by resazurin dye-based assay; type: functional, organism-based; details: strain 427, 48 h
[14] = test system: HEK293; assay: Cytotoxicity against HEK293 cells after 24 hrs by resazurin dye-based fluorescence assay; type: cell-based; details: human, hek293, 24 h
Outline: (§2)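 HEK293 (3000/well) and HepG2 (5000/well) were grown 24 h in DMEM with 10% FBS at 37 °C, 5% CO2. Cells were then exposed 24 h to a dilution series up to 100 µM (0.5% DMSO). 5 µM resazurin was added for 2 h, read at ex 560/em 590. 1% Triton X-100 served as lysis control. CC50 was derived from the curves.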

[15] = test system: HepG2; assay: Cytotoxicity against human HepG2 cells after 24 hrs by resazurin dye-based fluorescence assay; type: cell-based; details: hepg2, 24 h; outline: as §2

| Structure (SMILES) | MIC [1] [µg/mL] | MIC [2] [µg/mL] | IC50 [3] [µM] | IC50 ([4]; read-out: IC50) [µM] | MIC [5] [µg/mL] | MIC [6] [µg/mL] | MIC [7] [µg/mL] | MIC [8] [µg/mL] | IC50 ([3]; read-out: pIC50 (converted)) [µM] | MIC [9] [µg/mL] | MIC [10] [µg/mL] | MIC [11] [µg/mL] | MIC [12] [µg/mL] | IC50 ([4]; read-out: pIC50 (converted)) [µM] | IC50 ([13]; read-out: IC50) [µM] | IC50 ([13]; read-out: pIC50 (converted)) [µM] | CC50 [14] [µM] | CC50 [15] [µM] |
| --- | --- | --- | --- | --- | --- | --- | --- | --- | --- | --- | --- | --- | --- | --- | --- | --- | --- | --- |
| CCOC(=O)c1nc([N+](=O)[O-])cn1Cc1ccc(OC(F)(F)F)cc1 | > 32 | 16 to 64 (≈ 44.5 to 178 µM) | 2.7 to 7.5 | 10 to 45 | – | – | – | – | – | – | – | – | – | – | – | – | – | – |
| O=c1c2nc([N+](=O)[O-])cn2ccn1CCO | – | – | > 50 | – | > 32 | > 32 | > 32 | > 32 | > 50.1 | > 32 | > 32 | > 32 | – | – | – | – | – | – |
| Cc1cn2cc([N+](=O)[O-])nc2c(=O)n1Cc1ccccc1OC(F)(F)F | > 32 | – | 3.3 | 9.1 | – | – | – | – | 3.16 | – | – | – | >32 | 10 | 2.1 | 2 | – | – |
| NC(=O)c1nc([N+](=O)[O-])cn1Cc1ccccc1 | > 32 | > 64 | 4.1 to 50 | > 25 | – | – | – | – | – | – | – | – | – | – | – | – | – | – |
| Cc1cn2cc([N+](=O)[O-])nc2c(OCc2ccccc2OC(F)(F)F)n1 | > 32 | – | 5.7 | > 50 | – | – | – | – | 6.31 | – | – | – | >32 | > 50.1 | 1.2 | 1.26 | – | – |
| Cc1ccc(CNC(=O)c2nc([N+](=O)[O-])c[nH]2)cc1 | > 32 | 4 to 16 (≈ 15.4 to 61.5 µM) | 0.2 to 0.5 | 2.2 to 4.5 | – | – | – | – | – | – | – | – | – | – | – | – | – | – |
| NC(=O)c1nc([N+](=O)[O-])cn1Cc1ccc(OC(F)(F)F)cc1 | > 32 | > 64 | 4.1 to 50 | > 25 | – | – | – | – | – | – | – | – | – | – | – | – | – | – |
| Cc1[nH]c(=O)c2nc([N+](=O)[O-])cn2c1C | > 32 | – | 50 | > 50 | – | – | – | – | 50.1 | – | – | – | >32 | > 50.1 | 2.6 | 2.51 | – | – |
| Cc1ccc(COc2nc(C)c(C)n3cc([N+](=O)[O-])nc23)cc1 | > 32 | – | 5.8 | > 50 | – | – | – | – | 6.31 | – | – | – | >32 | > 50.1 | 2.2 | 2.51 | – | – |
| NNC(=O)c1nc([N+](=O)[O-])cn1Cc1ccc(OC(F)(F)F)cc1 | > 32 | 16 to 64 (≈ 46.3 to 185 µM) | 2.7 to 7.5 | 10 to 45 | – | – | – | – | – | – | – | – | – | – | – | – | – | – |
| NC(=O)c1nc([N+](=O)[O-])cn1Cc1cccc(OC(F)(F)F)c1 | > 32 | > 64 | 4.1 to 50 | > 25 | – | – | – | – | – | – | – | – | – | – | – | – | – | – |
| CNC(=O)c1nc([N+](=O)[O-])cn1Cc1ccc(OC(F)(F)F)cc1 | > 32 | 16 to 64 (≈ 46.5 to 186 µM) | 2.7 to 7.5 | 10 to 45 | – | – | – | – | – | – | – | – | – | – | – | – | – | – |
| Cc1ccc(COc2nc(C)cn3cc([N+](=O)[O-])nc23)cc1 | – | – | 5.7 | 30 | – | – | – | – | 6.31 | – | – | – | – | 31.6 | – | – | – | – |
| Cc1c(C)n2cc([N+](=O)[O-])nc2c(=O)n1Cc1cccc(OC(F)(F)F)c1 | 16 to 32 (≈ 41.9 to 83.7 µM) | – | 1.7 | 15 | – | – | – | – | 1.58 | – | – | – | 1 (≈ 2.62 µM) | 15.8 | 0.4 | 0.398 | 50.6 to 74.5 | 26 to 80 |
| O=c1c2nc([N+](=O)[O-])cn2ccn1C1CCCCC1 | > 32 | – | 5.2 | – | > 32 | > 32 | > 32 | > 32 | 5.01 | > 32 | > 32 | > 32 | >32 | – | 1.4 | 1.26 | – | – |
| Cc1cn2cc([N+](=O)[O-])nc2c(=O)[nH]1 | > 32 | – | 50 | > 50 | – | – | – | – | 50.1 | – | – | – | >32 | > 50.1 | 3.6 | 3.98 | – | – |
| Cc1c(C)n2cc([N+](=O)[O-])nc2c(=O)n1Cc1ccccc1OC(F)(F)F | > 32 | – | 5.3 | 18 | – | – | – | – | 5.01 | – | – | – | >32 | 20 | 0.78 | 0.794 | – | – |
